Source: ChEMBL document CHEMBL1275589, “Molecular epidemiology, sequence types, and plasmid analyses of KPC-producing Klebsiella pneumoniae strains in Israel” (2010)
≈ marks a conversion by molar mass, not a printed value.

Columns and labels:
Klebsiella pneumoniae [1] = experiment: Antimicrobial activity against carbapenem-resistant KPC-2 producing Klebsiella pneumoniae 526 transformant by agar dilution method; format: functional
Klebsiella pneumoniae [2] = experiment: Antimicrobial activity against carbapenem-resistant KPC-2 producing Klebsiella pneumoniae 475 ST 277 expressing beta-lactamase SHV-27, CTX-M-15 and OXA-4 by agar dilution method; format: functional
Klebsiella pneumoniae [3] = experiment: Antimicrobial activity against KPC-3 producing Klebsiella pneumoniae 549 ST 327 expressing beta-lactamase TEM-1 and CTX-M-2 by agar dilution method; format: functional
Klebsiella pneumoniae [4] = experiment: Antimicrobial activity against carbapenem-resistant KPC-2 producing Klebsiella pneumoniae 588 transformant by agar dilution method; format: functional
Klebsiella pneumoniae [5] = experiment: Antimicrobial activity against carbapenem-resistant KPC-2 producing Klebsiella pneumoniae 588 ST 340 expressing beta-lactamase TEM-1 and SHV-11 by agar dilution method; format: functional
Escherichia coli = experiment: Antimicrobial activity against Escherichia coli Genehogs by agar dilution method; format: functional
Outline: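 Carbapenem MICs by agar dilution, interpreted per CLSI. FDA Enterobacteriaceae breakpoints applied: susceptible ≤2 μg/ml, intermediate 4 μg/ml, resistant ≥8 μg/ml. Transformants were made in recipient E. coli GeneHogs with purified plasmid DNA.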

Klebsiella pneumoniae [6] = experiment: Antimicrobial activity against carbapenem-resistant KPC-2 producing Klebsiella pneumoniae 531 transformant by agar dilution method; format: functional
Klebsiella pneumoniae [7] = experiment: Antimicrobial activity against carbapenem-resistant KPC-2 producing Klebsiella pneumoniae 469 ST 277 expressing beta-lactamase SHV-27, CTX-M-15 and OXA-4 by agar dilution method; format: functional
Klebsiella pneumoniae [8] = experiment: Antimicrobial activity against carbapenem-resistant KPC-2 producing Klebsiella pneumoniae 523 transformant by agar dilution method; format: functional
Klebsiella pneumoniae [9] = experiment: Antimicrobial activity against carbapenem-resistant KPC-2 producing Klebsiella pneumoniae 531 ST 376 expressing beta-lactamase SHV-1 by agar dilution method; format: functional
Klebsiella pneumoniae [10] = experiment: Antimicrobial activity against KPC-3 producing Klebsiella pneumoniae 549 transformant by agar dilution method; format: functional
Klebsiella pneumoniae [11] = experiment: Antimicrobial activity against carbapenem-resistant KPC-2 producing Klebsiella pneumoniae 365 transformant by agar dilution method; format: functional
Klebsiella pneumoniae [12] = experiment: Antimicrobial activity against carbapenem-resistant KPC-2 producing Klebsiella pneumoniae 365 ST 376 expressing beta-lactamase SHV-1, CTX-M-15 and OXA-4 by agar dilution method
Klebsiella pneumoniae [13] = experiment: Antimicrobial activity against carbapenem-resistant KPC-2 producing Klebsiella pneumoniae 525 ST 376 expressing beta-lactamase SHV-1 by agar dilution method; format: functional
Klebsiella pneumoniae [14] = experiment: Antimicrobial activity against carbapenem-resistant KPC-2 producing Klebsiella pneumoniae 523 ST 340 expressing beta-lactamase TEM-1, SHV-11 and OXA-2 by agar dilution method; format: functional
Klebsiella pneumoniae [15] = experiment: Antimicrobial activity against carbapenem-resistant KPC-2 producing Klebsiella pneumoniae 475 transformant by agar dilution method; format: functional
Klebsiella pneumoniae [16] = experiment: Antimicrobial activity against carbapenem-resistant KPC-2 producing Klebsiella pneumoniae 469 transformant by agar dilution method; format: functional
Klebsiella pneumoniae [17] = experiment: Antimicrobial activity against carbapenem-resistant KPC-2 producing Klebsiella pneumoniae 525 transformant by agar dilution method; format: functional
Klebsiella pneumoniae [18] = experiment: Antimicrobial activity against carbapenem-resistant KPC-2 producing Klebsiella pneumoniae 526 ST 376 expressing beta-lactamase SHV-1 by agar dilution method; format: functional
Klebsiella pneumoniae [19] = experiment: Antimicrobial activity against KPC-3 producing Klebsiella pneumoniae 557 ST 258 expressing beta-lactamase TEM-1 by agar dilution method
Klebsiella pneumoniae [20] = experiment: Antimicrobial activity against KPC-3 producing Klebsiella pneumoniae 557 transformant by agar dilution method; format: functional

Row | Molecule | MIC (Klebsiella pneumoniae [1]) [µg/mL] | MIC (Klebsiella pneumoniae [2]) [µg/mL] | MIC (Klebsiella pneumoniae [3]) [µg/mL] | MIC (Klebsiella pneumoniae [4]) [µg/mL] | MIC (Klebsiella pneumoniae [5]) [µg/mL] | MIC (Escherichia coli) [µg/mL] | MIC (Klebsiella pneumoniae [6]) [µg/mL] | MIC (Klebsiella pneumoniae [7]) [µg/mL] | MIC (Klebsiella pneumoniae [8]) [µg/mL] | MIC (Klebsiella pneumoniae [9]) [µg/mL] | MIC (Klebsiella pneumoniae [10]) [µg/mL] | MIC (Klebsiella pneumoniae [11]) [µg/mL] | MIC (Klebsiella pneumoniae [12]) [µg/mL] | MIC (Klebsiella pneumoniae [13]) [µg/mL] | MIC (Klebsiella pneumoniae [14]) [µg/mL] | MIC (Klebsiella pneumoniae [15]) [µg/mL] | MIC (Klebsiella pneumoniae [16]) [µg/mL] | MIC (Klebsiella pneumoniae [17]) [µg/mL] | MIC (Klebsiella pneumoniae [18]) [µg/mL] | MIC (Klebsiella pneumoniae [20]) [µg/mL] | other results
1 | C[C@H]1[C@H](NC(=O)/C(=N\OC(C)(C)C(=O)O)c2csc(N)n2)C(=O)N1S(=O)(=O)O [AZTREONAM] | > 64 | > 64 | > 64 | > 64 | > 64 | < 1 | 64 (≈ 147 µM) | > 64 | > 64 | > 64 | > 64 | > 64 | > 64 | > 64 | > 64 | 32 (≈ 73.5 µM) | 32 (≈ 73.5 µM) | > 64 | > 64 | > 64 | MIC (Klebsiella pneumoniae [19]): > 64 µg/mL
2 | CC(C)(O/N=C(\C(=O)N[C@@H]1C(=O)N2C(C(=O)[O-])=C(C[n+]3ccccc3)CS[C@H]12)c1csc(N)n1)C(=O)O [CEFTAZIDIME] | 16 (≈ 29.3 µM) | 16 (≈ 29.3 µM) | 16 (≈ 29.3 µM) | 16 (≈ 29.3 µM) | 16 (≈ 29.3 µM) | < 1 | 16 (≈ 29.3 µM) | > 64 | 16 (≈ 29.3 µM) | > 64 | > 64 | 16 (≈ 29.3 µM) | > 64 | > 64 | 16 (≈ 29.3 µM) | 16 (≈ 29.3 µM) | > 64 | 16 (≈ 29.3 µM) | > 64 | > 64 | MIC (Klebsiella pneumoniae [19]): > 64 µg/mL
3 | C[C@@H](O)[C@H]1C(=O)N2C(C(=O)O)=C(SCCNC=N)C[C@H]12 [IMIPENEM ANHYDROUS] | 8 (≈ 26.7 µM) | 32 (≈ 107 µM) | 0.75 (≈ 2.51 µM) | 8 (≈ 26.7 µM) | 32 (≈ 107 µM) | 0.094 (≈ 0.314 µM) | 4 (≈ 13.4 µM) | 32 (≈ 107 µM) | 8 (≈ 26.7 µM) | 32 (≈ 107 µM) | 4 (≈ 13.4 µM) | 8 (≈ 26.7 µM) | 32 (≈ 107 µM) | 32 (≈ 107 µM) | 32 (≈ 107 µM) | 8 (≈ 26.7 µM) | 8 (≈ 26.7 µM) | 4 (≈ 13.4 µM) | 32 (≈ 107 µM) | 4 (≈ 13.4 µM) | MIC (Klebsiella pneumoniae [19]): 128 µg/mL (≈ 428 µM)
4 | C[C@@H](O)[C@H]1C(=O)N2C(C(=O)O)=C(S[C@@H]3CN[C@H](C(=O)N(C)C)C3)[C@H](C)[C@H]12 [MEROPENEM] | 4 (≈ 10.4 µM) | 64 (≈ 167 µM) | 8 (≈ 20.9 µM) | 4 (≈ 10.4 µM) | 64 (≈ 167 µM) | 0.012 (≈ 0.0313 µM) | 4 (≈ 10.4 µM) | 32 (≈ 83.4 µM) | 4 (≈ 10.4 µM) | 64 (≈ 167 µM) | 2 (≈ 5.22 µM) | 4 (≈ 10.4 µM) | 64 (≈ 167 µM) | 64 (≈ 167 µM) | 32 (≈ 83.4 µM) | 4 (≈ 10.4 µM) | 4 (≈ 10.4 µM) | 4 (≈ 10.4 µM) | 64 (≈ 167 µM) | 4 (≈ 10.4 µM) | MIC (Klebsiella pneumoniae [19]): 128 µg/mL (≈ 334 µM)
5 | C[C@@H](O)[C@H]1C(=O)N2C(C(=O)O)=C(S[C@@H]3CN[C@H](C(=O)Nc4cccc(C(=O)O)c4)C3)[C@H](C)[C@H]12 | 8 (≈ 16.8 µM) | 128 (≈ 269 µM) | 32 (≈ 67.3 µM) | 8 (≈ 16.8 µM) | 128 (≈ 269 µM) | 0.012 (≈ 0.0252 µM) | 2 (≈ 4.21 µM) | 64 (≈ 135 µM) | 8 (≈ 16.8 µM) | 128 (≈ 269 µM) | 4 (≈ 8.41 µM) | 8 (≈ 16.8 µM) | 64 (≈ 135 µM) | 128 (≈ 269 µM) | 64 (≈ 135 µM) | 8 (≈ 16.8 µM) | 4 (≈ 8.41 µM) | 4 (≈ 8.41 µM) | 64 (≈ 135 µM) | 4 (≈ 8.41 µM) | MIC (Klebsiella pneumoniae [19]): 256 µg/mL (≈ 538 µM)
6 | NCC[C@H](O)C(=O)N[C@@H]1C[C@H](N)[C@@H](O[C@H]2O[C@H](CN)[C@@H](O)[C@H](O)[C@H]2O)[C@H](O)[C@H]1O[C@H]1O[C@H](CO)[C@@H](O)[C@H](N)[C@H]1O [AMIKACIN] | 8 (≈ 13.7 µM) | < 2 | < 2 | 32 (≈ 54.6 µM) | 32 (≈ 54.6 µM) | < 2 | 16 (≈ 27.3 µM) | 4 (≈ 6.83 µM) | > 64 | 8 (≈ 13.7 µM) | – | < 2 | 4 (≈ 6.83 µM) | 8 (≈ 13.7 µM) | 16 (≈ 27.3 µM) | 8 (≈ 13.7 µM) | 16 (≈ 27.3 µM) | 16 (≈ 27.3 µM) | 4 (≈ 6.83 µM) | < 2 | MIC (Klebsiella pneumoniae [19]): 32 µg/mL (≈ 54.6 µM)
7 | CO/N=C(\C(=O)N[C@@H]1C(=O)N2C(C(=O)O)=C(CSc3nc(=O)c(O)nn3C)CS[C@H]12)c1csc(N)n1 [CEFTRIAXONE] | 32 (≈ 57.7 µM) | 16 (≈ 28.9 µM) | > 64 | 32 (≈ 57.7 µM) | > 64 | < 1 | 16 (≈ 28.9 µM) | > 64 | 32 (≈ 57.7 µM) | > 64 | 32 (≈ 57.7 µM) | – | > 64 | > 64 | 16 (≈ 28.9 µM) | 32 (≈ 57.7 µM) | > 64 | 8 (≈ 14.4 µM) | > 64 | 32 (≈ 57.7 µM) | MIC (Klebsiella pneumoniae [19]): > 64 µg/mL
8 | C[C@H]1COc2c(N3CCN(C)CC3)c(F)cc3c(=O)c(C(=O)O)cn1c23.C[C@H]1COc2c(N3CCN(C)CC3)c(F)cc3c(=O)c(C(=O)O)cn1c23.O [LEVOFLOXACIN] | < 0.12 | – | > 8 | < 0.12 | > 8 | 0.006 | < 0.25 | < 0.25 | 0.25 | > 8 | < 0.25 | < 0.12 | > 8 | > 8 | > 8 | < 0.12 | < 0.25 | < 0.25 | > 8 | < 0.25 | MIC (Klebsiella pneumoniae [19]): > 8 µg/mL
9 | GENTAMICIN | < 1 | > 16 | > 16 | 2 | < 1 | < 1 | < 1 | > 16 | 2 | < 1 | < 1 | < 1 | – | < 1 | > 16 | > 16 | > 16 | < 1 | < 1 | < 1 | –
